Data reported in ChEMBL document CHEMBL4699596, “Therapeutic Targeting of MMP-12 for the Treatment of Chronic Obstructive Pulmonary Disease” (J Med Chem, 2020).
pIC50: −log10 of the molar value. Activity calls are given as the source filed them. The rule behind the calls is not given here. Non-standard residues stand in square brackets, D forms with d. Residues, ends and D or L forms follow the SMILES beside them. *: point of attachment. dPhe(4-CF3) = N[C@H](Cc1ccc(C(F)(F)F)cc1)C(=O)O; dBip = N[C@H](Cc1ccc(-c2ccccc2)cc1)C(=O)O; dPhe(3-Cl) = N[C@H](Cc1cccc(Cl)c1)C(=O)O; dPhe(3-Me) = Cc1cccc(C[C@@H](N)C(=O)O)c1; dPhe(4-Cl) = N[C@H](Cc1ccc(Cl)cc1)C(=O)O; dPhe(4-Me) = Cc1ccc(C[C@@H](N)C(=O)O)cc1; dPhe(2-Me) = Cc1ccccc1C[C@@H](N)C(=O)O; dPhe(3-F) = N[C@H](Cc1cccc(F)c1)C(=O)O; dPhe(4-F) = N[C@H](Cc1ccc(F)cc1)C(=O)O; 2Nal = N[C@@H](Cc1ccc2ccccc2c1)C(=O)O; dPhe(2-F) = N[C@H](Cc1ccccc1F)C(=O)O; dIgl = N[C@@H](C(=O)O)C1Cc2ccccc2C1; d(hPhe) = N[C@H](CCc1ccccc1)C(=O)O; Bn = c1ccc(C*)cc1; NHOH = ON*

Experiments:
[1] = biological target: T1, Macrophage metalloelastase (Homo sapiens, UniProt P39900); test: Binding affinity to recombinant human 15N-labelled MMP12 catalytic domain (Gly106 to Gly263 residues) expressed in Escherichia coli BL21 Codon Plus cells assessed as ratio of peak intensities of L212 and I220 in bound versus the unbound form at 10 uM by 1D-1H NMR analysis
Target sequence in this assay (P39900 106-470 limits assumed): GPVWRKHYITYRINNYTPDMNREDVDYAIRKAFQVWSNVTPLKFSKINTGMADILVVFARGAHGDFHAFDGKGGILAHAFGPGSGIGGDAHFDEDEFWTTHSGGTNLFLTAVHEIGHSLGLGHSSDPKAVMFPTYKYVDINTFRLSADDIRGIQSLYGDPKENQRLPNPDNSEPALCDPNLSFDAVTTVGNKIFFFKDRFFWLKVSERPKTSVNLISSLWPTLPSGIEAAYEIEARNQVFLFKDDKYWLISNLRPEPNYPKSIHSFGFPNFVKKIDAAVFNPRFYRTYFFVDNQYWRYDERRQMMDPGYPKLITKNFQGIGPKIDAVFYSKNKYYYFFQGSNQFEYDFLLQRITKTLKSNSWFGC

[2] = biological target: T1, Macrophage metalloelastase; test: Inhibition of recombinant human MMP12 catalytic domain (Gly106 to Gly263 residues) expressed in Escherichia coli BL21 Codon Plus cells using 5-FAM/QXL520 FRET peptide as substrate preincubated for 15 mins followed by substrate addition and measured at 3 mins interval for 60 mins by fluorescence assay
Target sequence in this assay (P39900 whole entry, the tested form may be a part): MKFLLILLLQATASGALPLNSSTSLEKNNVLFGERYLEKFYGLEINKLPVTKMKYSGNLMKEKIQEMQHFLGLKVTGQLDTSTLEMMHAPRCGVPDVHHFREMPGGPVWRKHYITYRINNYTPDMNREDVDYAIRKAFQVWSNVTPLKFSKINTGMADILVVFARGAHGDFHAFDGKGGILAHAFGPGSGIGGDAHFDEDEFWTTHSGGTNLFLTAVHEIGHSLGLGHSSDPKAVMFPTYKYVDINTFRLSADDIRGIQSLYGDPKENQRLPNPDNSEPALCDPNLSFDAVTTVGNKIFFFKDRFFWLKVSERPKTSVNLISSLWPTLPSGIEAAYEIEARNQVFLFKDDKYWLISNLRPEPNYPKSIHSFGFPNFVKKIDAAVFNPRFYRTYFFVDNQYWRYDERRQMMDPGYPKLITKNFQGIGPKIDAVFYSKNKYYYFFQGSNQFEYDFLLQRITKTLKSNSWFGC

[3] = biological target: Matrix metalloproteinase-9 (Homo sapiens) (UniProt P14780); test: Inhibition of recombinant human 6His-tagged MMP9 catalytic domain (112 to 445 residues) expressed in Escherichia coli at 4 to 25 nM using 5-FAM/QXL520 FRET peptide as substrate preincubated for 15 mins followed by substrate addition and measured at 3 mins interval for 60 mins by fluorescence assay; settings: dose nM 4-25, time 75.0 min
Sequence of Matrix metalloproteinase-9 (Homo sapiens) (P14780 whole entry, the tested form may be a part): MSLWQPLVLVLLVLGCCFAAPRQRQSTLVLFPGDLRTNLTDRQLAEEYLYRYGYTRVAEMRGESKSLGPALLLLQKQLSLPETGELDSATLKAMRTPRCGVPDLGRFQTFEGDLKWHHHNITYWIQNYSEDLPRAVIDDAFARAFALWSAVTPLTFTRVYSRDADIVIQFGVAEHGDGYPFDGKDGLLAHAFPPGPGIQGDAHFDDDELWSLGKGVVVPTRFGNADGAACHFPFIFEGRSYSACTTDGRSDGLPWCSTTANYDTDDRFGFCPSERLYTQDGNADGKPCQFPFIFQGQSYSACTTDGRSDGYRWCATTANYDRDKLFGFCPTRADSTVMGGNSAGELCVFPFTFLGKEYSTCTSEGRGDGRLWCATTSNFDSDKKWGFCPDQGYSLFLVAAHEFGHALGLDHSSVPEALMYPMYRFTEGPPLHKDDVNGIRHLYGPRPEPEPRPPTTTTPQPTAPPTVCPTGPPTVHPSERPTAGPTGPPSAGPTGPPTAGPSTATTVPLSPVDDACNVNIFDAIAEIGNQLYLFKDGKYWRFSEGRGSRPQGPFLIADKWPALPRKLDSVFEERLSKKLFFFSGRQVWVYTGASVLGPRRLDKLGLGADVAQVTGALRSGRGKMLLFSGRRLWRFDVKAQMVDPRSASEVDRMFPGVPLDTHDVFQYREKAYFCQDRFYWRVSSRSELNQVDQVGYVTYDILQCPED
Procedure, shortened: (§1)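 Catalytic domains, 10 ng enzyme, preincubated with inhibitor 15 min at RT. FRET substrate (SensoLyte 520 kit) then added, fluorescence read every 3 min for 60 min. Inhibitors at 25 nM or 4 nM; percent inhibition reported.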

[4] = biological target: Matrix metalloproteinase-14 (Homo sapiens) (UniProt P50281); test: (§2) Inhibition of recombinant human His-tagged MMP14 expressed in Escherichia coli at 4 to 25 nM using 5-FAM/QXL520 FRET peptide as substrate preincubated for 15 mins followed by substrate addition and measured at 3 mins interval for 60 mins by fluorescence assay; settings: dose nM 4-25, time 75.0 min; procedure, shortened: as §1
[5] = test system: Mus musculus; test: Protection against porcine elastase-induced emphysema in ip dosed C57BL/6 mouse model assessed as decrease in emphysema-like pathology administered once daily for 7 days measured 21 days post initial elastase instillation by H and E staining based light microscopic analysis; format: functional, organism-based; settings: time 19.0 day
Procedure, shortened: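 Male and female C57BL/6 mice, 6–8 weeks, given one intranasal dose of 0.9 U porcine pancreatic elastase in 50 μl PBS (saline controls). From day 2, daily i.p. vehicle or inhibitor for 7 days. At day 21 lungs formalin-inflated at 20 cm pressure, paraffin-embedded, H&E-stained and imaged at 10x. Mean linear intercept = line length/alveolar wall intersections. Two-way ANOVA with Tukey.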

[6] = biological target: Stromelysin-1 (Homo sapiens) (UniProt P08254); test: as §2, with “MMP3 catalytic domain (Pro19 to Glu271 residues)” for “MMP14”; settings: dose nM 4-25, time 75.0 min; procedure, shortened: as §1
Sequence of Stromelysin-1 (Homo sapiens) (P08254 100-477 limits assumed): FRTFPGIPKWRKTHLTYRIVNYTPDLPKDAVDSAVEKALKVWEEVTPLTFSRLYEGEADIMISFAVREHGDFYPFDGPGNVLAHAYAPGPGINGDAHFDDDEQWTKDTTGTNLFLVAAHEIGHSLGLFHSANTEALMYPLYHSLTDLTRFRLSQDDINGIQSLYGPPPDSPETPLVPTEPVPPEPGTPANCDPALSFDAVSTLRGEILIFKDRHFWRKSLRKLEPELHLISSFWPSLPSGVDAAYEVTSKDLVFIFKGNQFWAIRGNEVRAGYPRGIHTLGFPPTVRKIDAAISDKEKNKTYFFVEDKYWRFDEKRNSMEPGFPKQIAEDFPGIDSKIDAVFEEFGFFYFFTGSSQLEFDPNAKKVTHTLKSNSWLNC

[7] = test system: Mus musculus; test: Protection against porcine elastase-induced emphysema in ip dosed C57BL/6 mouse model assessed as effect on total BALF cellularity/influx administered once daily for 7 days measured 21 days post initial elastase instillation; format: functional, organism-based; settings: time 19.0 day
Procedure, shortened: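 Same elastase and dosing scheme as line 10 (C57BL/6, intranasal 0.9 U PPE, daily i.p. for 7 days from day 2). At day 21 BAL cell pellet taken up in 200 μl PBS and counted on a hemocytometer. Cytospin differentials of 300 cells per slide. Two-way ANOVA with Tukey post-hoc.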

[8] = biological target: T1, Macrophage metalloelastase; test: Potency index, ratio of MMP408 IC50 to test compound IC50 for inhibition of recombinant human MMP12 catalytic domain (Gly106 to Gly263 residues) expressed in Escherichia coli BL21 Codon Plus cells
Target sequence in this assay (P39900 106-470 limits assumed): as the sequence (P39900 106-470 limits assumed) above

[9] = biological target: T2, Interstitial collagenase (Homo sapiens) (UniProt P03956); test: Inhibition of recombinant human 6His-tagged MMP1 catalytic domain (106 to 261 residues) expressed in Escherichia coli at 4 to 25 nM using 5-FAM/QXL520 FRET peptide as substrate preincubated for 15 mins followed by substrate addition and measured at 3 mins interval for 60 mins by fluorescence assay; settings: dose nM 4-25, time 75.0 min; procedure, shortened: as §1
T2 sequence (whole entry): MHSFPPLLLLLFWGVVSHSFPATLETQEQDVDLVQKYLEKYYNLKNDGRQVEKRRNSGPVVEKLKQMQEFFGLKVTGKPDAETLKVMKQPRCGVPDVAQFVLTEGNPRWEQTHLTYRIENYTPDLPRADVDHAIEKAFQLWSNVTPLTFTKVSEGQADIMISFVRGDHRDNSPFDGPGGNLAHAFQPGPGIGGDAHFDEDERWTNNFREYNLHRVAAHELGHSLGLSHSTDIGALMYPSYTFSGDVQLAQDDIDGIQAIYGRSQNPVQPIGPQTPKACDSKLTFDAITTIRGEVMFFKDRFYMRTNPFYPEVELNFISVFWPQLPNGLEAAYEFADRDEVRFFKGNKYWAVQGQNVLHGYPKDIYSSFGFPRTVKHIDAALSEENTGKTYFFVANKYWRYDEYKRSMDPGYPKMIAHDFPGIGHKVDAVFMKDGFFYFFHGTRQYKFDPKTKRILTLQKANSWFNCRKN

[10] = biological target: Collagenase 3 (Homo sapiens) (UniProt P45452); test: Inhibition of recombinant human 6His-tagged MMP13 catalytic domain (104 to 274 residues) expressed in Escherichia coli at 4 to 25 nM using 5-FAM/QXL520 FRET peptide as substrate preincubated for 15 mins followed by substrate addition and measured at 3 mins interval for 60 mins by fluorescence assay; settings: dose nM 4-25, time 75.0 min; procedure, shortened: as §1
[11] = Ratio of Cmax in Balb/c mouse at 30 mg/kg, ip to IC90 for inhibition of recombinant human MMP12 catalytic domain (Gly106 to Gly263 residues) expressed in Escherichia coli BL21 Codon Plus cells; format: organism-based; settings: in vivo
[12] = Tmax in Balb/c mouse at 30 mg/kg, ip by LC-MS/MS analysis; format: ADME, organism-based; settings: in vivo
Procedure, shortened: (§3)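 Single i.p. dose of 30 mg/kg to 5 Balb-C mice (22–26 g) in 10% DMSO, 40% PEG400, 10% (2-hydroxypropyl)-β-cyclodextrin in PBS. Retro-orbital blood taken at 30 min, 1, 2, 4, 8 and 24 h. Plasma drug measured by extraction and LC/MS against a calibration curve of purified agent.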

[13] = Half life in Balb/c mouse at 30 mg/kg, ip by LC-MS/MS analysis; format: ADME, organism-based; settings: in vivo; procedure, shortened: as §3
[14] = Cmax in Balb/c mouse at 30 mg/kg, ip by LC-MS/MS analysis; format: ADME, organism-based; design: route intraperitoneal, dose 30 mg/kg; settings: in vivo; procedure, shortened: as §3

SMILES	Ratio [1]	pIC50 [2]	other results
CC(=O)N[C@@H](COCc1ccccc1)C(=O)N[C@H](CCc1ccc(C(F)(F)F)cc1)C(=O)N[C@H](Cc1ccccc1)C(=O)NO	1	7.78	–
CC(=O)N[C@@H](COCc1ccccc1)C(=O)N[C@H](CCc1ccccc1)C(=O)N[C@H](Cc1cccc(Cl)c1)C(=O)NO (Ac-Ser(Bn)-[d(hPhe)]-[dPhe(3-Cl)]-{NHOH})	> 1	7.33	–
CC(=O)N[C@@H](CCCc1ccccc1)C(=O)N[C@H](CCc1ccccc1)C(=O)N[C@H](Cc1ccccc1)C(=O)NO	> 1	7.71	–
CC(=O)N[C@@H](Cc1c[nH]c2ccccc12)C(=O)N[C@H](CCc1ccccc1)C(=O)N[C@H](Cc1ccccc1)C(=O)NO (HELM PEPTIDE1{[ac].W.[O=C([C@@H](CCc1ccccc1)N[*:1])[*:2]].[dF].[ON[*:1]]}$$$$V2.0)	1	7.46	–
COc1ccc(CCC[C@H](NC(=O)CN2CCOCC2)C(=O)N[C@H](CCc2ccc(OC)cc2)C(=O)N[C@H](Cc2ccc(C)cc2)C(=O)NO)cc1	–	8.36	inhibition [3]: inactive; inhibition [4]: inactive; Activity [5]: Active; inhibition [6]: Active; Activity [7]: inactive; Ratio IC50 [8]: > 5; inhibition [9]: inactive; inhibition [10]: inactive
CC(=O)N[C@@H](COCc1ccccc1)C(=O)N[C@H](Cc1ccc(-c2ccccc2)cc1)C(=O)N[C@H](Cc1ccccc1)C(=O)NO (Ac-Ser(Bn)-[dBip]-[dF]-{NHOH})	inactive	–	–
CC(=O)N[C@@H](COCc1ccccc1)C(=O)N[C@H](CCc1ccccc1)C(=O)N[C@H](Cc1ccc(F)c(F)c1F)C(=O)NO	1	7.12	–
CC(=O)N[C@@H](COCc1ccccc1)C(=O)N[C@H](CCc1ccccc1)C(=O)N[C@H](Cc1ccccc1)C(=O)NO (Ac-Ser(Bn)-[d(hPhe)]-[dF]-{NHOH})	> 1	7.58	inhibition [3]: inactive; inhibition [4]: inactive; inhibition [9]: inactive; inhibition [10]: inactive
CC(=O)N[C@@H](COCc1ccccc1)C(=O)N[C@H](CCc1ccccc1)C(=O)N[C@H](Cc1ccccc1C)C(=O)NO (Ac-Ser(Bn)-[d(hPhe)]-[dPhe(2-Me)]-{NHOH})	< 1	–	–
CC(=O)N[C@@H](COCc1ccccc1)C(=O)N[C@H](CCc1ccccc1)C(=O)N[C@H](Cc1ccc(O)cc1)C(=O)NO (Ac-Ser(Bn)-[d(hPhe)]-[dY]-{NHOH})	> 1	7.38	–
CC(=O)N[C@@H](COCc1ccccc1)C(=O)N[C@@H](C(=O)N[C@H](Cc1ccccc1)C(=O)NO)C1Cc2ccccc2C1 (Ac-Ser(Bn)-[dIgl]-[dF]-{NHOH})	inactive	–	–
CC(=O)N[C@@H](Cc1ccc2ccccc2c1)C(=O)N[C@H](CCc1ccccc1)C(=O)N[C@H](Cc1ccccc1)C(=O)NO (Ac-[2Nal]-[d(hPhe)]-[dF]-{NHOH})	< 1	6.86	–
CC(=O)N[C@@H](COCc1ccccc1)C(=O)N[C@H](CCc1ccccc1)C(=O)N[C@H](Cc1ccc(Cl)cc1)C(=O)NO (Ac-Ser(Bn)-[d(hPhe)]-[dPhe(4-Cl)]-{NHOH})	> 1	7.45	–
CC(=O)N[C@@H](COCc1ccccc1)C(=O)N[C@H](CCc1ccccc1)C(=O)N[C@H](Cc1ccc(C)cc1)C(=O)NO (Ac-Ser(Bn)-[d(hPhe)]-[dPhe(4-Me)]-{NHOH})	> 1	7.68	–
COc1ccc(CCC[C@H](NC(C)=O)C(=O)N[C@H](CCc2ccccc2)C(=O)N[C@H](Cc2ccccc2)C(=O)NO)cc1	> 1	7.69	–
CC(=O)N[C@@H](COCc1ccccc1)C(=O)N[C@H](CCc1ccccc1)C(=O)N[C@H](Cc1cccc(C)c1)C(=O)NO (Ac-Ser(Bn)-[d(hPhe)]-[dPhe(3-Me)]-{NHOH})	> 1	7.45	–
CC(=O)N[C@@H](COCc1ccccc1)C(=O)N[C@H](CCCc1ccccc1)C(=O)N[C@H](Cc1ccccc1)C(=O)NO	< 1	–	–
CC(=O)N[C@@H](COCc1ccccc1)C(=O)N[C@H](CCc1ccccc1)C(=O)N[C@H](Cc1ccc(OS(=O)(=O)F)cc1)C(=O)NO	< 1	–	–
CC(=O)N[C@@H](COCc1ccccc1)C(=O)N[C@H](CCc1ccccc1)C(=O)N[C@H](Cc1cccc(F)c1)C(=O)NO (Ac-Ser(Bn)-[d(hPhe)]-[dPhe(3-F)]-{NHOH})	> 1	7.52	–
COc1ccc(CC[C@@H](NC(=O)[C@H](CCCc2ccccc2)NC(=O)CN2CCOCC2)C(=O)N[C@H](Cc2ccc(C)cc2)C(=O)NO)cc1	–	8.35	inhibition [3]: inactive; Ratio [11]: > 20; inhibition [4]: inactive; Tmax [12]: 2 h; half-life [13]: 5 h; Activity [5]: Active; inhibition [6]: Active; Activity [7]: inactive; Cmax [14]: 580 nM; Ratio IC50 [8]: > 5; inhibition [9]: inactive; inhibition [10]: inactive
COc1ccc(CC[C@@H](NC(=O)[C@H](COCc2ccccc2)NC(C)=O)C(=O)N[C@H](Cc2ccccc2)C(=O)NO)cc1	> 1	7.79	–
CC(=O)N[C@@H](COCc1ccccc1)C(=O)N[C@H](CCc1ccccc1)C(=O)N[C@H](Cc1ccc(C(F)(F)F)cc1)C(=O)NO (Ac-Ser(Bn)-[d(hPhe)]-[dPhe(4-CF3)]-{NHOH})	1	7.24	–
CC(=O)N[C@@H](COCc1ccccc1)C(=O)N[C@H](CCc1ccccc1)C(=O)N[C@H](Cc1ccccc1F)C(=O)NO (Ac-Ser(Bn)-[d(hPhe)]-[dPhe(2-F)]-{NHOH})	> 1	7.56	–
CNC(=O)[C@H](Cc1c[nH]c2ccccc12)NC(=O)[C@@H](CC(=O)NO)CC(C)C [ILOMASTAT]	–	8.62	inhibition [6]: Active
CC(=O)N[C@@H](COCc1ccccc1)C(=O)N[C@H](CCc1ccccc1)C(=O)N[C@H](Cc1ccc(OC(C)=O)cc1)C(=O)NO (Ac-Ser(Bn)-[d(hPhe)]-[dY](Ac)-{NHOH})	1	7.44	–
COC(=O)Nc1ccc2oc3cc(S(=O)(=O)N[C@@H](C(=O)O)C(C)C)ccc3c2c1	–	–	Activity [5]: Active; Activity [7]: inactive
CC(=O)N[C@@H](COCc1ccccc1)C(=O)N[C@H](CCc1ccccc1)C(=O)N[C@H](Cc1ccc(F)cc1)C(=O)NO (Ac-Ser(Bn)-[d(hPhe)]-[dPhe(4-F)]-{NHOH})	> 1	7.38	–
